Data published in ChEMBL document CHEMBL1152812, “Novel trans-2-aryl-cyclopropylamine analogues as potent and selective dipeptidyl peptidase IV inhibitors” (Bioorg Med Chem, 2009).
Calls of active or inactive are those of the source. The calls are words filed in the database; no cut-off is given here.

Columns and labels:
Dipeptidyl peptidase 8 [1] = target: T1, Dipeptidyl peptidase 8 (Homo sapiens, UniProt Q6V1X1); assay: Inhibition of human DPP8 at 20 uM
Target sequence in this assay (Q6V1X1 whole entry, looked up): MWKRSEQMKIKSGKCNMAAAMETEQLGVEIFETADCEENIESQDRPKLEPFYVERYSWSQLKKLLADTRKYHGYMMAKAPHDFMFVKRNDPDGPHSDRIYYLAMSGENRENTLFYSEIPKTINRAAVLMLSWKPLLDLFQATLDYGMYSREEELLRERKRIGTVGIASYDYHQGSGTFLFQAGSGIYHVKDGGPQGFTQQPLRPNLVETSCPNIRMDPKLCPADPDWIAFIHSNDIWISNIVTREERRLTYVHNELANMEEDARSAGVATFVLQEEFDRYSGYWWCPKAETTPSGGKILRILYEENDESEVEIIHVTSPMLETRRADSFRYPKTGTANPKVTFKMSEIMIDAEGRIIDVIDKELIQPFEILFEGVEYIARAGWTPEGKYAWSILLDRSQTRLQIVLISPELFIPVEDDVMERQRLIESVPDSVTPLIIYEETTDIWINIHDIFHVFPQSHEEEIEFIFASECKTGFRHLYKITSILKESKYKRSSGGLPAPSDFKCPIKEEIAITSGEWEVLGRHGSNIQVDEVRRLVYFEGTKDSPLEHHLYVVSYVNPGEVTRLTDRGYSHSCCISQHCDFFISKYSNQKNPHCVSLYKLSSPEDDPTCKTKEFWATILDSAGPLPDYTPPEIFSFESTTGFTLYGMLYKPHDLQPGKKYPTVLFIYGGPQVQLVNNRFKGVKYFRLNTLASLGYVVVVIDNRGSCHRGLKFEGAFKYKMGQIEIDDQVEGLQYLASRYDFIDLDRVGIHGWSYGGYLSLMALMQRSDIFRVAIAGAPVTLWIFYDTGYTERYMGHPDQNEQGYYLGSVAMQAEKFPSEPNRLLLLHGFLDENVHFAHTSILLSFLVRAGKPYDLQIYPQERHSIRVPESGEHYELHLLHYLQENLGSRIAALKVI

Dipeptidyl peptidase 8 [2] = target: T1, Dipeptidyl peptidase 8; assay: Inhibition of human DPP8
Target sequence in this assay (Q6V1X1 whole entry): as the sequence (Q6V1X1 whole entry, looked up) above

Prolyl endopeptidase FAP = target: T2, Prolyl endopeptidase FAP (Homo sapiens, UniProt Q12884); assay: Inhibition of human FAP
T2 sequence (Q12884 whole entry): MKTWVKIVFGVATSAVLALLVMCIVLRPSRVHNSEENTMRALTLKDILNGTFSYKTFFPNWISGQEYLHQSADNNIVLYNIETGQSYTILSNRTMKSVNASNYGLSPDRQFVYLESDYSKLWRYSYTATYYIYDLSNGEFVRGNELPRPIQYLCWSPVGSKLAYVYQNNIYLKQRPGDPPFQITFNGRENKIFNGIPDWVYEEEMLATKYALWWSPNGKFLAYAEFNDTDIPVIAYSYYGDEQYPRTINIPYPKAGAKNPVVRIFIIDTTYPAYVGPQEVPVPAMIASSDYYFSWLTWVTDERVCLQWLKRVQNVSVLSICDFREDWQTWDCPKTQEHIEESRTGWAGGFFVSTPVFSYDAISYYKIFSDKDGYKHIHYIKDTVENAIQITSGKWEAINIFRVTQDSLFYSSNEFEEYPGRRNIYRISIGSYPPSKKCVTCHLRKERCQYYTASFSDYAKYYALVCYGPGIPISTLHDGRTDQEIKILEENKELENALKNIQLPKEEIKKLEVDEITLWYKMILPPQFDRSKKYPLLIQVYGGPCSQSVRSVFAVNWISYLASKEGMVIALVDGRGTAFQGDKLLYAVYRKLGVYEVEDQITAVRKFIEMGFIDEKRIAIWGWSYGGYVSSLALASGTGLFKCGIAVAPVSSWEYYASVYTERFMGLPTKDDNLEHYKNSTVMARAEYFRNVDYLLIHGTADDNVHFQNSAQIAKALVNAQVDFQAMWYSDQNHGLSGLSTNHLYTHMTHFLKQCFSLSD

Dipeptidyl peptidase 2 = Dipeptidyl peptidase 2 (Homo sapiens, UniProt Q9UHL4); assay: Inhibition of human DPP2
[3] = Oral bioavailability in rat at 25 mg/kg, po; type: ADME, organism-based; settings: in vivo
Method in brief: (§1)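 Rat pharmacokinetics after dosing at 5 mg/kg iv and 25 mg/kg po. Parameters derived: plasma clearance, oral Cmax, oral half-life, dose-normalised oral AUC and oral bioavailability (F).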

[4] = Plasma clearance in rat at 5 mg/kg, iv or 25 mg/kg, po; type: ADME, organism-based; method in brief: as §1
[5] = Half life in rat at 25 mg/kg, po; type: ADME, organism-based; parameters: dose 25 mg/kg, route oral; settings: in vivo; method in brief: as §1
[6] = Cmax in rat at 25 mg/kg, po; type: ADME, organism-based; parameters: dose 25 mg/kg, route oral; settings: in vivo; method in brief: as §1
hERG (KCNH2) = hERG (KCNH2) (Homo sapiens, UniProt Q12809); assay: Inhibition of human ERG at 10 uM
Method in brief: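 hERG binding; percent inhibition at a test concentration of 10 µM.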

Rattus norvegicus [7] = assay: Inhibition of DPP4 in Wistar rat plasma at 10 mg/kg, po within 30 mins; type: functional; settings: 0.5 h
Method in brief: (§2)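 Adult male Wistar rats (n = 4–6/group) given a single oral gavage of 10 mg/kg in 0.5% methyl cellulose. Tail-vein blood (25–50 µl) taken at timed points and plasma kept frozen. Plasma (10 µl) mixed with 150 µM Gly-Pro-AMC in 25 mM Tris-HCl pH 7.4, 140 mM NaCl, 10 mM KCl, 0.1% BSA. Fluorescence read at ex 390/em 460 nm. Activity in U/mL; mean ± SEM.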

Rattus norvegicus [8] = assay: Inhibition of DPP4 in Wistar rat plasma at 10 mg/kg, po after 8 hrs; type: functional; method in brief: as §2
[9] = Cmax in rat at 10 mg/kg, po; type: ADME, organism-based; parameters: dose 10 mg/kg, route oral; settings: in vivo
Method in brief: (§3)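 Rat pharmacokinetics after dosing at 5 mg/kg iv and 10 mg/kg po. Parameters derived: plasma clearance, oral Cmax, oral half-life, dose-normalised oral AUC and oral bioavailability (F).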

Rattus norvegicus [10] = assay: (§4) Oral bioavailability in rat at 10 mg/kg, po; type: ADME, organism-based; settings: in vivo; method in brief: as §3
[11] = Plasma clearance in rat at 5 mg/kg, iv or 10 mg/kg, po; type: ADME, organism-based; method in brief: as §3
[12] = Half life in rat at 10 mg/kg, po; type: ADME, organism-based; parameters: dose 10 mg/kg, route oral; settings: in vivo; method in brief: as §3
Rattus norvegicus [13] = assay: Inhibition of DPP4 in Wistar rat plasma at 10 mg/kg, po after 24 hrs; type: functional, organism-based; parameters: dose 10 mg/kg; method in brief: as §2
Mus musculus [14] = assay: Reduction in glucose excursion in C57BL/6J lean mouse at 3 mg/kg, po pretreated 30 mins before glucose challenge measured after 120 mins by oral glucose tolerance test relative to control; type: functional, organism-based; parameters: dose 3 mg/kg
Method in brief: (§5)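 Fasted overnight: adult male C57BL/6 mice (20–25 g, 6–8 weeks old, n = 6/group), grouped by tail-vein glucometer reading. Oral gavage of test agent in distilled water at −30 min (1, 3 or 10 mg/kg), then 3 g/kg oral glucose (400 mg/mL) at 0 min.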

[15] = as §4; type: ADME, organism-based; settings: in vivo; method in brief: as §3
Mus musculus [16] = assay: Reduction in glucose AUC in C57BL/6J diet-induced obese mouse at 1 mg/kg, po pretreated 30 mins before glucose challenge measured after 120 mins by oral glucose tolerance test relative to control; type: functional; parameters: scale not given: the % may be the effect or the level left
Method in brief: (§6)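 Male C57BL/6j DIO mice (40–50 g, 27 weeks old, n = 6/group) fasted overnight and grouped by tail-vein glucometer reading. Test agent given by oral gavage in distilled water, then 3 g/kg glucose orally (400 mg/mL in water) 30 min later.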

Homo sapiens [17] = species on record: Homo sapiens; assay: Selectivity for ratio of IC50 for human DPP4 to IC50 for human FAP
Mus musculus [18] = assay: Reduction in glucose excursion in C57BL/6J lean mouse at 10 mg/kg, po pretreated 30 mins before glucose challenge measured after 120 mins by oral glucose tolerance test relative to control; type: functional; parameters: scale not given: the % may be the effect or the level left; method in brief: as §5
Homo sapiens [19] = species on record: Homo sapiens; assay: Selectivity for ratio of IC50 for human DPP4 to IC50 for human DPP8
Homo sapiens [20] = species on record: Homo sapiens; assay: Selectivity for ratio of IC50 for human DPP4 to IC50 for human DPP2
Mus musculus [21] = assay: Reduction in glucose AUC in C57BL/6J diet-induced obese mouse at 3 mg/kg, po pretreated 30 mins before glucose challenge measured after 120 mins by oral glucose tolerance test relative to control; type: functional; parameters: scale not given: the % may be the effect or the level left; method in brief: as §6
Mus musculus [22] = assay: Reduction in glucose excursion in C57BL/6J lean mouse at 1 mg/kg, po pretreated 30 mins before glucose challenge measured after 120 mins by oral glucose tolerance test relative to control; type: functional; parameters: scale not given: the % may be the effect or the level left; method in brief: as §5
Mus musculus [23] = assay: Reduction in glucose excursion in po dosed C57BL/6J lean mouse pretreated for 30 mins before glucose challenge measured after 120 mins by oral glucose tolerance test; type: functional, organism-based; method in brief: as §5
Mus musculus [24] = assay: Reduction in glucose AUC in C57BL/6J diet-induced obese mouse at 10 mg/kg, po pretreated 30 mins before glucose challenge measured after 120 mins by oral glucose tolerance test relative to control; type: functional; parameters: scale not given: the % may be the effect or the level left; method in brief: as §6
[25] = target: T3, Endothelin-converting enzyme 1 (Homo sapiens) (UniProt P42892); assay: Inhibition of ECE-1 at 10 uM
T3 sequence (whole entry): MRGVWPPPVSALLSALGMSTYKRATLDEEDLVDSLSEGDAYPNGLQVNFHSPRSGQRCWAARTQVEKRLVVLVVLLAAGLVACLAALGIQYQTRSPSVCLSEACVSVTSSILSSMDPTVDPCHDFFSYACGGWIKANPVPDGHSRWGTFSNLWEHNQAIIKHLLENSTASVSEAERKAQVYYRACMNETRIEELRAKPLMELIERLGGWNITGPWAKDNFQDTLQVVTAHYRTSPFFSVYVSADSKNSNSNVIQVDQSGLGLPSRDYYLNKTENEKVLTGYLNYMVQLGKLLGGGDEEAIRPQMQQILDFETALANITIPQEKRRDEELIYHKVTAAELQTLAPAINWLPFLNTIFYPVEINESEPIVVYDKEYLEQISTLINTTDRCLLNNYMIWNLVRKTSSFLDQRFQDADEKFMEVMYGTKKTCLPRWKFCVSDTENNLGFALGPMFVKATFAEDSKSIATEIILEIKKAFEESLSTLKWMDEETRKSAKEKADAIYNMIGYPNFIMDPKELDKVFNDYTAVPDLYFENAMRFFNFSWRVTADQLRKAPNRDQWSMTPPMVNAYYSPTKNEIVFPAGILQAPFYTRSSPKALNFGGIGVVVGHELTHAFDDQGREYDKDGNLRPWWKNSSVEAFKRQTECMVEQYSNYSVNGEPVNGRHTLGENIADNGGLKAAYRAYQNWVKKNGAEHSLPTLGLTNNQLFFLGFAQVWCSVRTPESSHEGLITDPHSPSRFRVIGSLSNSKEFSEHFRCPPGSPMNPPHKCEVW
Method in brief: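 Part of a panel of 167 enzyme assays; percent inhibition at a test concentration of 10 µM.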

Chain of hERG (KCNH2) (Q12809 whole entry): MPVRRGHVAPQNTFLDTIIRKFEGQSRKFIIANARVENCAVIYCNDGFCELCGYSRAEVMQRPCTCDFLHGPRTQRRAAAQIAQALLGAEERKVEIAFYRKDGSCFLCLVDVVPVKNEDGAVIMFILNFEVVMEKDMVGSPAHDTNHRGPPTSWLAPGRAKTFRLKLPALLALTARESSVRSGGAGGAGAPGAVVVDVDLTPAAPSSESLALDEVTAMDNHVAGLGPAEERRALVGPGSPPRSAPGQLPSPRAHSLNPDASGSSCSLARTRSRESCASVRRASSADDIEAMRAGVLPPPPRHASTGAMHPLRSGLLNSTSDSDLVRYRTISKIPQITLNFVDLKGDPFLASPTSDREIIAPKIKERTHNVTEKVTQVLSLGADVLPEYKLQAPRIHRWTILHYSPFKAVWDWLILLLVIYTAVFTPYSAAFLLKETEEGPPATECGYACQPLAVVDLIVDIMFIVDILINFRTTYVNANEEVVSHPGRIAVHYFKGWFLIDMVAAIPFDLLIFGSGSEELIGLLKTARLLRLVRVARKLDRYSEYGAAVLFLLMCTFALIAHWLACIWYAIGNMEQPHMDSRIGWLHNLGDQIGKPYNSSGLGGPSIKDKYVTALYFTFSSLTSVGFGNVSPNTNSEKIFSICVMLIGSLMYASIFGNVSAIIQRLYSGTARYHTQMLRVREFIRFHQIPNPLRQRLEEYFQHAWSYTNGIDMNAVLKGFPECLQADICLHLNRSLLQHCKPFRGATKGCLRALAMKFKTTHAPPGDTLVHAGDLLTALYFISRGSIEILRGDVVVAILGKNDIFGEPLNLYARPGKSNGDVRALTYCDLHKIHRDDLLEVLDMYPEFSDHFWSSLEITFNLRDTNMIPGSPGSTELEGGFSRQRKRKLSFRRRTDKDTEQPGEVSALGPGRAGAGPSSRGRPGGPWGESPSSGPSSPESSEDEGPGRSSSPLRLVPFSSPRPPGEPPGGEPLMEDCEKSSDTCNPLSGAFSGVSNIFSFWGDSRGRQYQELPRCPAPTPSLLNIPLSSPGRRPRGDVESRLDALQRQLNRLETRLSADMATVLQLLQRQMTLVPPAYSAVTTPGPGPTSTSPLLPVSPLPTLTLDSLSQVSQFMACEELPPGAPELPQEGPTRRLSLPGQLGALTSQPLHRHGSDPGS

CC(C)(CC(=O)N[C@H]1C[C@@H]1c1cccnc1)NCC(=O)N1C[C@@H](F)C[C@H]1C#N
inhibition (Dipeptidyl peptidase 8 [1]): 17%
IC50 (Dipeptidyl peptidase 8 [2]): > 20 µM
IC50 (Prolyl endopeptidase FAP): > 20 µM
IC50 (Dipeptidyl peptidase 2): > 20 µM

COc1ccc([C@H]2C[C@@H]2NC(=O)CC(C)(C)NCC(=O)N2C[C@@H](F)C[C@H]2C#N)cc1
bioavailability [3]: 28%
clearance [4]: 20 mL/min/kg
half-life [5]: 5.3 h
IC50 (Dipeptidyl peptidase 8 [2]): > 20 µM
Cmax [6]: 347 ng/mL
IC50 (Prolyl endopeptidase FAP): > 20 µM
IC50 (Dipeptidyl peptidase 2): > 20 µM

CC(C)(CC(=O)N[C@H]1C[C@@H]1c1cccc(Cl)c1)NCC(=O)N1CC(F)(F)C[C@H]1C#N
bioavailability [3]: 53%
clearance [4]: 189 mL/min/kg
half-life [5]: 3.2 h
Cmax [6]: 454 ng/mL
inhibition at 10 µM (hERG (KCNH2)): 15%
IC50 (Dipeptidyl peptidase 2): 0.59 µM

Cc1ncsc1[C@H]1C[C@@H]1NC(=O)CC(C)(C)NCC(=O)N1C[C@@H](F)C[C@H]1C#N
inhibition (Dipeptidyl peptidase 8 [1]): 23%
inhibition in vivo at 10 mg/kg (Rattus norvegicus [7]): 60%
inhibition in vivo at 10 mg/kg (Rattus norvegicus [8]): 30%
IC50 (Dipeptidyl peptidase 8 [2]): > 20 µM
IC50 (Prolyl endopeptidase FAP): > 20 µM
IC50 (Dipeptidyl peptidase 2): > 20 µM

COc1cccc([C@H]2C[C@@H]2NC(=O)CC(C)(C)NCC(=O)N2C[C@@H](F)C[C@H]2C#N)c1
Cmax [9]: 898 ng/mL
F (Rattus norvegicus [10]): 194%
IC50 (Dipeptidyl peptidase 8 [2]): > 20 µM
IC50 (Prolyl endopeptidase FAP): > 20 µM
clearance [11]: 124 mL/min/kg
IC50 (Dipeptidyl peptidase 2): > 20 µM
half-life [12]: 6.8 h

N[C@@H](CC(=O)N1CCn2c(nnc2C(F)(F)F)C1)Cc1cc(F)c(F)cc1F
Activity (Rattus norvegicus [13]): inactive
Activity (Mus musculus [14]): Active

CC(C)(CC(=O)N[C@H]1C[C@@H]1c1cccc(F)c1)NCC(=O)N1C[C@@H](F)C[C@H]1C#N
Cmax [9]: 175 ng/mL
bioavailability [15]: 29%
IC50 (Prolyl endopeptidase FAP): > 20 µM
clearance [11]: 55 mL/min/kg
IC50 (Dipeptidyl peptidase 2): > 20 µM
half-life [12]: 1.2 h

CC(C)(CC(=O)N[C@H]1C[C@@H]1c1cccc(Cl)c1)NCC(=O)N1C[C@@H](F)C[C@H]1C#N
Activity (Mus musculus [16]): 72%
Activity (Homo sapiens [17]): > 1300
Activity (Rattus norvegicus [13]): inactive
inhibition in vivo at 10 mg/kg (Rattus norvegicus [7]): > 85%
Activity (Mus musculus [18]): 73%
Cmax [9]: 621 ng/mL
bioavailability [15]: 42%
Activity (Homo sapiens [19]): > 1300
Activity (Homo sapiens [20]): > 1300
Activity (Mus musculus [21]): 98%
IC50 (Prolyl endopeptidase FAP): > 20 µM
clearance [11]: 22 mL/min/kg
inhibition at 10 µM (hERG (KCNH2)): 11%
Activity (Mus musculus [22]): 50%
IC50 (Dipeptidyl peptidase 2): > 20 µM
half-life [12]: 4.8 h
Activity (Mus musculus [23]): Dose-dependent effect
Activity (Mus musculus [24]): 83%
inhibition [25]: 53%
